Compounds with a hit are over-represented: about 8.7% of the library has one in this group of screens.
PostGolgi ctrl – yeast control strain growth, post-Golgi counter-screen; efflux-deficient yeast background strain, growth absorbance A615, 16 h; inhibition, % at 10 µM; 5% of 98,000 active; AID 738
PostGolgi yeast – growth inhibition of a yeast mutant, post-Golgi transport screen; inhibition, % at 10 µM; post-Golgi transport phenotypic cell assay; 0.9% of 98,000 active;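 also: yeast cells grown in 1536-well plates; yeast grown about 18 h at 30C before absorbance read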
Pyk2 oligo antag – antagonists of human Pyk2 oligomerization; Q14289; Q293 cells, Pyk2 FERM NanoBiT luminescence; hits give low values; z-score (the deposit names both 25 µM and 10 µM); 0.83% of 99,000 active; AID 1347419;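 active = Z-score of -3 or lower, scaled per plate to the spread of control and sample wells; inactive = z-score above -3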;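 also: negative z-score means lost luminescence so less FERM oligomerization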
Cav3 T inh – inhibitors of human Cav3.2 T-type calcium channel; O95180; Cav3.2-expressing cells, Fluo-4 calcium fluorescence FDSS; hits give low values; B-score at 10 µM; 4% of 100,000 active;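 active = single-dose well whose peak fluorescence ratio is a statistical outlier from its plate by either plate-standardised score or position-corrected B-score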
tolC growth inh – growth inhibitors of E. coli BW25113 tolC mutant; OD615; growth inhibition, % at 10 µM (by protocol); 2.2% of 65,000 active; AID 573;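 active = growth inhibition at or above a cutoff equal to the mean over every tested compound plus 3 SD, cut at about 60% in these data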;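 also: growth measured after 20 h incubation at 37 °C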
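System: E. coli ΔtolC::kan strain BW25113; Buffer or medium: LB broth supplemented with 50 µg/mL kanamycin; Compound: 10 µM final, single dose; Incubation: bacterial growth with compound for 20 h at 37 °C; Signal: A615 absorbance measurement; Evaluation: growth inhibition in percent.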
E coli WT exp – blocks growth of wild type E. coli BW25113; growth inhibition, % at 100 µM; 0.15% of 98,000 active; OD600 absorbance;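 active = growth inhibition above about 50% at one test dose, limit read from the data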;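 also: growth measured after 20 h incubation at 37 °C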
Of the large screens only hits and unclear results are named; the others gave an inactive call. Rule as the data show it, unless noted: active = inhibition above about 30%; inactive = the rest.

Clc1ccc(OCc2nc(-c3ccncc3)no2)c(Cl)c1	PostGolgi ctrl 37, PostGolgi yeast 44
COc1ccc(N2CCN(C(=O)CN(Cc3ccc(Cl)cc3)S(C)(=O)=O)CC2)cc1	Cav3 T inh -4.62 (no result: tolC growth inh)
O=C(Nc1ccc(Cl)cc1)[C@@H]1[C@@H]2C(=O)N(c3ccc(Cl)cc3)C(=O)[C@@H]2[C@H]2C=CC=NN21	Cav3 T inh -5.8 (no result: tolC growth inh)
Cc1nnc(NC(=O)CSc2nc(C(C)C)nc3ccccc23)s1	none (no result: tolC growth inh)
CN1C(=O)/C(=C/c2ccccc2OCc2ccccc2F)NC1=S	none (no result: Cav3 T inh, tolC growth inh)
CC1CC(N(C(=O)C2CC2)c2ccccc2)c2ccccc2N1C(=O)C1CC1 (stereo not drawn)	none
O=C(NC1=NCCS1)C1CC(=O)N(c2ccccc2)C1 (stereo not drawn)	none
COC(=O)c1ccc(NC(=S)N2CCN(Cc3ccccc3)CC2)cc1	none (no result: tolC growth inh)
Cc1cccc(C)c1NC(=O)CSc1nnc(Cn2nnc(-c3ccccc3)n2)n1-c1ccccc1	Cav3 T inh -6.19
CCC(C)OC(=O)C1=C(C)OC23OC(N)=C(C#N)C12C(=O)c1ccccc13 (stereo not drawn)	Cav3 T inh -2.7 (no result: PostGolgi ctrl, PostGolgi yeast, tolC growth inh, E coli WT exp)
O=C(NCc1ccc2c(c1)OCO2)C1CCC(CNS(=O)(=O)c2cccc3nsnc23)CC1 (stereo not drawn)	none (no result: Pyk2 oligo antag, tolC growth inh)
COc1ccccc1N(CC(=O)NC(C)(C)C)C(=O)C1CSC(=O)C1 (stereo not drawn)	none (no result: PostGolgi ctrl, PostGolgi yeast, tolC growth inh, E coli WT exp)
COc1ccccc1-n1cnc2cc(NS(=O)(=O)c3ccc(Br)cc3)ccc21	Pyk2 oligo antag -3.28 (no result: tolC growth inh)
CCOC(=O)Cc1nnc2c(Nc3ccc(Cl)cc3)nc3nonc3n12	tolC growth inh 100.0
O=C(ONc1ccc(N=NC(=O)c2ccccc2O)cc1)c1ccccc1	Cav3 T inh -4.5 (no result: tolC growth inh)
O=C(Nc1ccc2c(c1)OCO2)C1COc2ccccc2O1 (stereo not drawn)	none
O=C(O)CCCC(=O)Nc1ccc(Br)cc1C(=O)O	none
O=C1C(C=NCc2cccnc2)=C(O)c2ccccc21	PostGolgi ctrl 40 (no result: Cav3 T inh)
Cc1ccc(S(=O)(=O)N2CCN(C(=O)N(c3ccccc3)c3ccccc3)CC2)cc1	PostGolgi ctrl 94 (no result: tolC growth inh)
O=C(O)CCC(=O)Nc1ccc(Br)cn1	none
COc1ccc(S(=O)(=O)Cc2ccc(C(=O)N3CCN(c4ccc(Cl)cc4)CC3)o2)cc1	PostGolgi ctrl 37 (no result: Pyk2 oligo antag)
CCN(CC)S(=O)(=O)c1ccc(N2CCOCC2)c(NC(=O)C(=O)c2c(-c3ccccc3)cc3ccccn23)c1	PostGolgi ctrl 98, PostGolgi yeast 72 (no result: tolC growth inh)
O=C(NC1CCCCC1)C(c1ccc2ncccc2c1)N(Cc1ccc(F)cc1)C(=O)c1cccs1 (stereo not drawn)	Pyk2 oligo antag -3.9 (no result: Cav3 T inh, tolC growth inh)
CCCCOc1cccc(NC(=O)CSc2nccn2C)c1	none
Cc1onc(-c2ccccc2)c1C(=O)Nc1sc2c(c1C#N)CCC2	PostGolgi ctrl 43.6, tolC growth inh 69.6
O=C(CSc1cn(Cc2ccccc2)c2ccccc12)Nc1nccs1	Cav3 T inh -4.3 (no result: Pyk2 oligo antag)
CC(C)(C)c1cc(S(=O)(=O)CCc2ccccn2)cc(C(C)(C)C)c1F	Cav3 T inh -4 (no result: tolC growth inh)
O=C(CCn1c(=O)oc2ccccc21)N1CCCCCC1	none
COc1ccccc1N1CCN(C(=O)CN(Cc2ccccc2)S(C)(=O)=O)CC1	PostGolgi yeast 34.9
O=C(Nc1nnc(C2CC2)s1)c1ccncc1	none (no result: tolC growth inh)
Cc1ccc(CC(=O)Nc2nc3ccccc3s2)cc1	Cav3 T inh -6.7 (no result: tolC growth inh)
CCn1c(SCC(=O)Nc2nc(-c3ccccc3)cs2)nnc1-c1ccccc1	PostGolgi ctrl 57.7
Cc1c(NC(=O)CC(=O)Nc2c(C)n(C)n(-c3ccccc3)c2=O)c(=O)n(-c2ccccc2)n1C	none
COc1ccc(N=c2oc3cc(O)ccc3cc2C(=O)NCC2CCCO2)cc1 (stereo not drawn)	none
COC(=O)C(NNc1ccccc1C)(NC(=O)c1ccc(F)cc1)C(F)(F)F (stereo not drawn)	Cav3 T inh -4.9 (no result: tolC growth inh)
Cc1cccc(N2CCN(c3cccc(C)c3)C2c2cccnc2)c1	Cav3 T inh -4.82
COc1ccc(NC(=O)CN2CCN(CC(=O)Nc3ccccc3Cl)CC2)cc1Cl	none
Cc1ccc(NC(=O)CCSc2ccccn2)cc1	none (no result: PostGolgi ctrl, PostGolgi yeast, Cav3 T inh, tolC growth inh, E coli WT exp)
CCc1ccc2oc(=O)cc(CN(C)Cc3ccccc3)c2c1	tolC growth inh 100
Cc1c(NC(=O)Cn2nc(C(=O)O)c3ccccc3c2=O)c(=O)n(-c2ccccc2)n1C	Pyk2 oligo antag -4
